The values below come from ChEMBL document CHEMBL1122387, “Synthesis and biological evaluation of sparsomycin analogues” (1983).

One experiment has as its system Osteoclast-like. Briefly: Percent inhibition of [75Se]- selenomethionine incorporation in the protein synthesis assay in bone marrow cell lines at a concentration of 10 E-4. In kind it is functional, Mus musculus. Summed up:
(§1)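 Protein synthesis in 6×10^5 cells per well (3×10^6 cells/mL), from CD-1 mouse femoral marrow or ip-passaged DBA/2 P388 cells. Medium is Spinner's (10% heat-inactivated FCS for P388). 0.2 μCi L-[75Se]selenomethionine is added with compound, 2 h at 37 °C, 5% CO2, rocked. Cells are harvested and gamma-counted. % inhibition versus control cpm (ethanol controls where used), six replicate wells; puromycin or sparsomycin serves as control.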

In experiment [1] the test system is P388. Briefly: Percent inhibition of [75Se]- selenomethionine incorporation in the protein synthesis assay in P388 cell lines at a concentration of 10 E-4 M. In kind it is functional. To be noted: Mus musculus. An outline of the steps: as §1
In experiment [2] the test system is P815. Nature of the experiment: Percent inhibition of [75Se]- selenomethionine incorporation in the protein synthesis assay in P815 cell lines at a concentration of 10 E-4 M. It counts as functional. To be noted: Mus musculus. Summed up:
(§2)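 P815 mastocytoma cells are cultured in complete DMEM and plated at 6×10^5 cells per well in CDMEM. 0.2 μCi L-[75Se]selenomethionine is added with compound, 2 h at 37 °C, 5% CO2, on a rocker. Cells are harvested and gamma-counted. % inhibition is taken versus control cpm (ethanol controls where used), four replicate wells.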

The nature of experiment [3]: Percent inhibition of [123I]UdR incorporation in the DNA synthesis assay in bone marrow cells at a concentration of 10 e-3 M. The following applies: Mus musculus, Bone element; in the assay text read “[125I]UdR” for “[123I]UdR”. In kind it is functional. Summed up:
(§3)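 DNA synthesis over 2 h at 37 °C, 5% CO2, on a rocker. Wells hold 6×10^5 cells (3×10^6 cells/mL): femoral marrow from male CD-1 mice, or P388 ascites cells kept by ip passage in DBA/2 mice. Medium is αMEM. Label is 0.1 μCi 125IUdR in 2×10^-5 M FUdR. Cells are harvested and gamma-counted. % inhibition versus control cpm, six replicate wells; ara-C serves as control.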

Experiment [4] can be described thus: Percent inhibition of [75Se]- selenomethionine incorporation in the protein synthesis assay in bone marrow cell lines at a concentration of 10 E-3. It counts as functional, Mus musculus. Summed up: as §1
Experiment [5] concerns P388. Nature of the experiment: Percent inhibition of [123I]UdR incorporation in the DNA synthesis assay in P388 cell lines at a concentration of 10 E-3 M. In kind it is functional. The following applies: Mus musculus, in the assay text read “[125I]UdR” for “[123I]UdR”. Summed up: as §3
Experiment [6] has as its system P388. Nature of the experiment: Percent inhibition of [75Se]- selenomethionine incorporation in the protein synthesis assay in P388 cell lines at a concentration of 10 E-3 M. The following applies: Mus musculus. In kind it is functional. Summed up: as §1
For experiment [7], the system named is P815. Briefly: Percent inhibition of [75Se]- selenomethionine incorporation in the protein synthesis assay in P815 cell lines at a concentration of 10 E-3 M. In kind it is functional. To be noted: Mus musculus. An outline of the steps:
as §2

As for `COc1ccc(CC(CO)NC(=O)/C=C/c2c(C)nc(O)nc2O)cc1` (stereo unspecified), in the experiment with Osteoclast-like, the Inhibition came out at 0%. In addition, the inhibition at 100 µM in the experiment with P388 [1] and with P815 [2] was 0% in each case.

In the case of `Cc1nc(O)nc(O)c1/C=C/C(=O)NCCc1ccc(Br)cc1`, the inhibition at 1000 µM in experiment [3] was 0%; with P388 [5], 17%; in the experiment with P388 [6] it was 27%; in the experiment on P815 [7] it was 89%. This compound showed an Inhibition in experiment [4] of 42%.

For `Cc1ccc(CCNC(=O)/C=C/c2c(C)nc(O)nc2O)cc1`, the inhibition at 1000 µM worked out at 0% in experiment [3], 0% with P388 [5], 0% in the experiment with P388 [6] and 11% with P815 [7]. Further, the Inhibition in experiment [4] was determined as 35%.

Take `Cc1nc(O)nc(O)c1/C=C/C(=O)NC(CO)Cc1ccccc1` (stereo unspecified): the inhibition at 1000 µM in experiment [3] was determined as 0%; in the experiment with P388 [5], 5%; with P388 [6] it was 6%; in the experiment on P815 [7], 52%. In experiment [4], the Inhibition is reported as 34%.

Take `Cc1nc(O)nc(O)c1/C=C/C(=O)NC(CO)Cc1ccc(Br)cc1` (stereo unspecified): the inhibition at 1000 µM in experiment [3] turned out to be 15%; in the experiment with P388 [5], 34%; in the experiment on P388 [6], 44%; in the experiment with P815 [7], 94%. For the same compound, the Inhibition in experiment [4] is listed as 64%.

As for `Cc1nc(O)nc(O)c1/C=C/C(=O)NCCC(=O)NCc1ccc(Br)cc1`, in experiment [4], the Inhibition was 29%. Also, the results for the inhibition at 1000 µM in the experiment on P388 [6] and in the experiment on P815 [7] were 23% and 69%, respectively.

With `Cc1nc(O)nc(O)c1/C=C/C(=O)NCCc1ccccc1`, the inhibition at 1000 µM was 0% in experiment [3], 9% in the experiment on P388 [5], 1% in the experiment on P388 [6] and 2% in the experiment on P815 [7]. The compound also gave an Inhibition in experiment [4] of 34%.

With `COc1ccc(CCNC(=O)/C=C/c2c(C)nc(O)nc2O)cc1`, the inhibition at 1000 µM in experiment [3] amounted to 0%; with P388 [5] it was 2%; in the experiment on P388 [6], 0%; in the experiment on P815 [7] it was 0%. Further, the Inhibition in experiment [4] is 44%.

For `COc1ccc(CNC(=O)CCNC(=O)/C=C/c2c(C)nc(O)nc2O)cc1`, in experiment [4], the Inhibition is recorded as 11%. For the same compound, the inhibition at 1000 µM was 1% in the experiment on P388 [6] and 0% with P815 [7].

Regarding `Cc1ccc(CC(CO)NC(=O)/C=C/c2c(C)nc(O)nc2O)cc1` (stereo unspecified), the inhibition at 1000 µM in experiment [3] worked out at 0%; in the experiment with P388 [5], 0%; with P388 [6], 4%; with P815 [7] it was 65%. Moreover, the Inhibition in experiment [4] is 40%.

In the case of `Nc1ccn([C@@H]2O[C@H](CO)[C@@H](O)[C@@H]2O)c(=O)n1` [CYTARABINE], the inhibition at 1000 µM (in experiment [3]; with P388 [5]) was 99% in each case.

On to `COc1ccc(C[C@H](N)C(=O)N[C@H]2[C@@H](O)[C@H](n3cnc4c(N(C)C)ncnc43)O[C@@H]2CO)cc1` [PUROMYCIN], for which the Inhibition in experiment [4] is 61%. Also, the inhibition at 1000 µM in the experiment with P388 [6] came out at 64%; in the experiment with P815 [7] it was 98%.

As for `CSC[S@@+]([O-])CC(CO)NC(=O)/C=C/c1c(C)[nH]c(=O)[nH]c1=O` (stereo partly specified) [SPARSOMYCIN], the Inhibition in experiment [4] amounted to 29%. For the same compound, testing at 1000 µM in the experiment with P388 [6] gave an inhibition of 48%.
